Experimental data: ChEMBL document CHEMBL4411267, “Phloroglucinols from the Roots of Garcinia dauphinensis and Their Antiproliferative and Antiplasmodial Activities” (J Nat Prod, 2019)

What was measured:
A2780 = assay: Antiproliferative activity against human A2780 cells assessed as reduction in cell viability incubated for 48 hrs by Alamar blue assay; type: functional, cell-based; details: A2780, 48 h
Plasmodium falciparum = assay: Antiplasmodial activity against Plasmodium falciparum Dd2 assessed as reduction in parasite viability incubated for 72 hrs by SYBR Green I dye based assay; type: functional, organism-based; details: Dd2, 72 h
Method in brief: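 Ring-stage parasite cultures at 1% parasitemia and 1% hematocrit, exposed to samples for 72 h at 37 °C under 5% CO2/5% O2/90% N2. Viability read by DNA quantitation with SYBR Green I in lysis buffer (0.33 μL dye per mL, 25 μL added). IC50 by nonlinear regression curve fitting; mean ± SD of three independent experiments.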

[1] = Selectivity index, ratio of IC50 for antiproliferative activity against human A2780 cells to IC50 for antiplasmodial activity against Plasmodium falciparum Dd2; type: functional

| SMILES | IC50 (A2780) | IC50 (Plasmodium falciparum) | Ratio IC50 [1] |
| --- | --- | --- | --- |
| CCC(C)C(=O)c1c(O)cc(O)c(C/C=C(\C)CCC=C(C)C)c1O (stereo not drawn) | 12.4 µM |  |  |
| C=C(C)CCC(Cc1c(O)cc(O)c(C(=O)[C@@H](C)CC)c1O)/C(C)=C/CC=C(C)C (stereo partly drawn) | 7 µM | 12 µM |  |
| C=C1[C@@H](Cc2c(O)cc(O)c(C(=O)[C@@H](C)CC)c2O)CCC(C)(C)[C@@H]1CC=C(C)C | 15.2 µM | 0.8 µM | 20 |
| CC[C@H](C)C(=O)c1c(O)cc(O)c(CC(CCC(C)(C)O)/C(C)=C/CC=C(C)C)c1O (stereo partly drawn) |  | 8.3 µM |  |
| CC[C@H](C)C(=O)c1c(O)cc(O)c(CCC(C)(O)CCC=C(C)C)c1O (stereo partly drawn) | 6.4 µM | 5.4 µM |  |
| CC[C@H](C)C(=O)c1c(O)cc(O)c(CC2=C(C)[C@@H](CC=C(C)C)C(C)(C)CC2)c1O | 4.5 µM | 4.7 µM |  |
| CC(C)=CCC/C(C)=C/Cc1c(O)cc(O)c(C(=O)C(C)C)c1O | 16.4 µM | 12.5 µM |  |
| CC[C@H](C)C(=O)c1c(O)cc2c(c1O)C[C@@H]1C(C)(C)CCC[C@@]1(C)O2 (relative stereo) |  | 14.1 µM |  |
| C[C@@H]1CC[C@H]2[C@@H](C)C(=O)O[C@@H]3O[C@@]4(C)CC[C@@H]1[C@]32OO4 [ARTEMISININ] |  | 0.0085 µM |  |
| CC(C)=CCC/C(C)=C/CC/C(C)=C/CC[C@]1(C)CCc2cc(O)cc(C)c2O1 [DELTA-TOCOTRIENOL] | 19.7 µM | 5.3 µM |  |
| CCC(C)C(=O)c1c(O)cc(O)c2c1O[C@](C)(CCC=C(C)C)[C@@H](O)C2 (stereo partly drawn) [EMPETRIKARINOL B] | 10 µM |  |  |
